ChEMBL document CHEMBL3112427, “Insights into the mechanism of streptonigrin-induced protein arginine deiminase inactivation” (Bioorg Med Chem, 2014)
Active and inactive are the calls of the source. No cut-off for these calls is given here.

Tests used:
NIH3T3 [1] = assay: Cytotoxicity against mouse NIH/3T3 cells assessed as cell viability at 10 uM after 3 days by XTT-PMS assay relative to control; assay type: cell-based; details: nih3t3, 72 h
Method in brief: (§1)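 U2OS or NIH 3T3 cells (2.5 × 10^4 cells/mL) plated in 48-well format (n=4) and dosed with 10 µM compound for 3 days. XTT-PMS activated reagent then added for 4 h of colour development; formazan absorbance read at 475 nm.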

U2OS [2] = assay: Cytotoxicity against human U2OS cells assessed as cell viability at 10 uM after 3 days by XTT-PMS assay relative to control; assay type: functional; details: for viability at 10 µM: 72 h, read-out: Activity; method in brief: as §1
[3] = molecular target: T1, Protein-arginine deiminase type-4 (Homo sapiens, UniProt Q9UM07); assay: Inhibition of recombinant wild-type PAD4 (unknown origin) using N-alpha-Benzoyl-L-arginine ethyl ester as substrate preincubated for 15 mins followed by substrate addition measured after 15 mins by COLDER assay
T1 sequence (Q9UM07 whole entry): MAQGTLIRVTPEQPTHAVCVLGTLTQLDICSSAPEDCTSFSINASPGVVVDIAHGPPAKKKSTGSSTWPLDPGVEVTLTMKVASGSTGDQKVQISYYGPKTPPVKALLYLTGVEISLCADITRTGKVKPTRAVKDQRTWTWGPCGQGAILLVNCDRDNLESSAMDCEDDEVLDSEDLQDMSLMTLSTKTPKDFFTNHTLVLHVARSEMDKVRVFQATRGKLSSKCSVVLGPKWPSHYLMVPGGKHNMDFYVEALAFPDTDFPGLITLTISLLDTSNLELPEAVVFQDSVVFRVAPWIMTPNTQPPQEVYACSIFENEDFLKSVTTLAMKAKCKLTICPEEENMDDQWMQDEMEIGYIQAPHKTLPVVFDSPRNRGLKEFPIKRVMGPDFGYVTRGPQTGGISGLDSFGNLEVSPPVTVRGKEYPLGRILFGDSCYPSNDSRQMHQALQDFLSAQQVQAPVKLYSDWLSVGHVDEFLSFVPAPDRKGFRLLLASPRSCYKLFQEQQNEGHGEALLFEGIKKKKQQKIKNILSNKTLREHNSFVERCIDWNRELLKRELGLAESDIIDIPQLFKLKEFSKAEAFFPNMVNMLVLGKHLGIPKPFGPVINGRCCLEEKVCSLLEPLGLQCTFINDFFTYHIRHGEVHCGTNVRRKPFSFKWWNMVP

[4] = molecular target: T2, Protein-arginine deiminase type-3 (Homo sapiens, UniProt Q9ULW8); assay: Inhibition of recombinant wild-type PAD3 (unknown origin) using N-alpha-Benzoyl-L-arginine amide as substrate preincubated for 15 mins followed by substrate addition measured after 15 mins by COLDER assay
T2 sequence (Q9ULW8 whole entry): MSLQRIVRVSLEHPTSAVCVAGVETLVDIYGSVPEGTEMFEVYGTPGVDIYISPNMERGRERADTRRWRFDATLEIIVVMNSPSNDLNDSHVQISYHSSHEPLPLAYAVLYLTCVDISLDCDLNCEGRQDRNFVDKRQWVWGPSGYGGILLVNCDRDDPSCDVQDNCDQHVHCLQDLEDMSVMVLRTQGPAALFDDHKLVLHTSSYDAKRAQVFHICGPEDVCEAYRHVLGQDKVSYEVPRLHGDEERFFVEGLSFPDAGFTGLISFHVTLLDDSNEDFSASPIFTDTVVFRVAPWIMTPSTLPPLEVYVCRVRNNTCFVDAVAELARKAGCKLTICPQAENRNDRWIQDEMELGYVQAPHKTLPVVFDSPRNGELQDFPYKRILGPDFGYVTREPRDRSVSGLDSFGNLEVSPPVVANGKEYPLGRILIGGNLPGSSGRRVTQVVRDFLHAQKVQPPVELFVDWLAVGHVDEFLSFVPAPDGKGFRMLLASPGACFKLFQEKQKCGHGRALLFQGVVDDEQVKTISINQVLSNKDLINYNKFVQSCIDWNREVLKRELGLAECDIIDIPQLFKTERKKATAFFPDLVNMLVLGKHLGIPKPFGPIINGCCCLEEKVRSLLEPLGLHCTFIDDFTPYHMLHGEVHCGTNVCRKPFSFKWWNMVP

[5] = molecular target: T3, Protein-arginine deiminase type-2 (Homo sapiens, UniProt Q9Y2J8); assay: Inhibition of recombinant wild-type PAD2 (unknown origin) using N-alpha-Benzoyl-L-arginine ethyl ester as substrate preincubated for 15 mins followed by substrate addition measured after 15 mins by COLDER assay
T3 sequence (Q9Y2J8 whole entry): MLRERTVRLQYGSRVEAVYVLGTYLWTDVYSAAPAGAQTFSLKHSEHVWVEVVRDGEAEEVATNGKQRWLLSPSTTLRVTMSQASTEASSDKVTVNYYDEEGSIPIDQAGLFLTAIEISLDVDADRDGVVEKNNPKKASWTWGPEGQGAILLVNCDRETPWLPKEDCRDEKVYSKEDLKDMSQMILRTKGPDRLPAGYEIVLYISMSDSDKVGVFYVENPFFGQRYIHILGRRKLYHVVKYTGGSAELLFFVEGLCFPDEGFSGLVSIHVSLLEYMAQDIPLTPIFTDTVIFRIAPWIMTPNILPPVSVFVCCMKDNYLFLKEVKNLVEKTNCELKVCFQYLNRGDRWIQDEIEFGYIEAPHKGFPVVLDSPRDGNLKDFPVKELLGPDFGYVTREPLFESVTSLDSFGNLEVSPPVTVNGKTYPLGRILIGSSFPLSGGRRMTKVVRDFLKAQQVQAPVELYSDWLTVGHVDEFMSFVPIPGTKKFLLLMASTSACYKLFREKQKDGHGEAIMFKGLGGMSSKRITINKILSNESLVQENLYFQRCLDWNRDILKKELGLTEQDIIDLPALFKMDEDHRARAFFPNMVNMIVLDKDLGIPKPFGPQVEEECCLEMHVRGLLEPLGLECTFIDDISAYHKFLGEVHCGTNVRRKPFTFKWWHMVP

[6] = molecular target: T4, Protein-arginine deiminase type-1 (Homo sapiens, UniProt Q9ULC6); assay: Inhibition of recombinant wild-type PAD1 (unknown origin) using N-alpha-Benzoyl-L-arginine amide as substrate preincubated for 15 mins followed by substrate addition measured after 15 mins by COLDER assay
T4 sequence (Q9ULC6 whole entry): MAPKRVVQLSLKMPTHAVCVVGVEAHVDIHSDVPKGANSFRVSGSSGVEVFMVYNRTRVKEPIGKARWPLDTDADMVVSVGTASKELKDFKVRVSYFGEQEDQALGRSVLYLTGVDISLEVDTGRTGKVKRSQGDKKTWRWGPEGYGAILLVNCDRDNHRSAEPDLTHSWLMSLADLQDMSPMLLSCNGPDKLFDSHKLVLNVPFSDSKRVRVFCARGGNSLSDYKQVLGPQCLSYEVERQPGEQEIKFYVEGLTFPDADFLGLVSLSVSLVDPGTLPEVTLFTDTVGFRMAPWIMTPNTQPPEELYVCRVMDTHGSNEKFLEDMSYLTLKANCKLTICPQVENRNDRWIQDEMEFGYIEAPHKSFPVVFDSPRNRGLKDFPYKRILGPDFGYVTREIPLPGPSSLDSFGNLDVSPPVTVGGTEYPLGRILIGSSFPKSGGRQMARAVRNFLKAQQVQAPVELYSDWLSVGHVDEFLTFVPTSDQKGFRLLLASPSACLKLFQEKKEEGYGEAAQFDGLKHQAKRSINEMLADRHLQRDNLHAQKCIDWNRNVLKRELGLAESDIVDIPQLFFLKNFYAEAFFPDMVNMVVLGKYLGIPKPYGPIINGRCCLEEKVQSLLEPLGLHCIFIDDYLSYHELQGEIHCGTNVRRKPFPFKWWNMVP

NIH3T3 [7] = assay: Cytotoxicity against mouse NIH/3T3 cells after 3 days by XTT-PMS assay; details: NIH3T3, 72 h
U2OS [8] = assay: Cytotoxicity against human U2OS cells after 3 days by XTT-PMS assay; details: 72 h
[9] = test system: Protein-arginine deiminase type-4 (Homo sapiens), Q9UM07 [C645A]; assay: Binding affinity to PAD4 C645A mutant (unknown origin) assessed as mass shift of enzyme at 1:10 enzyme to compound ratio preincubated for 1 hr followed by overnight dialysis in double distilled water by MALDI mass spectrometric analysis in presence of catalase
Protein-arginine deiminase type-4 (Homo sapiens), Q9UM07 [C645A], sequence (Q9UM07 whole entry C645A): as the sequence (Q9UM07 whole entry) above, with C645A counted along it

[10] = molecular target: T1, Protein-arginine deiminase type-4; assay: Binding affinity to recombinant wild-type PAD4 (unknown origin) assessed as mass shift of enzyme at 1:10 enzyme to compound ratio preincubated for 1 hr followed by overnight dialysis in double distilled water by MALDI mass spectrometric analysis in presence of catalase
[11] = test system: Protein-arginine deiminase type-4 (Homo sapiens), Q9UM07 [C645A]; assay: Binding affinity to PAD4 C645A mutant (unknown origin) assessed as mass shift of enzyme at 1:10 enzyme to compound ratio preincubated for 1 hr followed by overnight dialysis in double distilled water by MALDI mass spectrometric analysis in presence of superoxide dismutase
[12] = molecular target: T1, Protein-arginine deiminase type-4; assay: Binding affinity to recombinant wild-type PAD4 (unknown origin) assessed as mass shift of enzyme at 1:10 enzyme to compound ratio preincubated for 1 hr followed by overnight dialysis in double distilled water by MALDI mass spectrometric analysis in presence of superoxide dismutase
[13] = test system: Protein-arginine deiminase type-4 (Homo sapiens), Q9UM07 [C645A]; assay: Binding affinity to PAD4 C645A mutant (unknown origin) assessed as mass shift of enzyme at 1:10 enzyme to compound ratio preincubated for 1 hr followed by overnight dialysis in double distilled water by MALDI mass spectrometric analysis
[14] = test system: Protein-arginine deiminase type-2 (Homo sapiens), Q9Y2J8 [C647A]; assay: Binding affinity to PAD2 C647A mutant (unknown origin) assessed as mass shift of enzyme at 1:10 enzyme to compound ratio preincubated for 1 hr followed by overnight dialysis in double distilled water by MALDI mass spectrometric analysis
Protein-arginine deiminase type-2 (Homo sapiens), Q9Y2J8 [C647A], sequence (Q9Y2J8 whole entry C647A): as the sequence (Q9Y2J8 whole entry) above, with C647A counted along it

[15] = molecular target: T3, Protein-arginine deiminase type-2; assay: Binding affinity to recombinant wild-type PAD2 (unknown origin) assessed as mass shift of enzyme at 1:10 enzyme to compound ratio preincubated for 1 hr followed by overnight dialysis in double distilled water by MALDI mass spectrometric analysis
[16] = molecular target: T1, Protein-arginine deiminase type-4; assay: Binding affinity to recombinant wild-type PAD4 (unknown origin) assessed as mass shift of enzyme at 1:10 enzyme to compound ratio preincubated for 1 hr followed by overnight dialysis in double distilled water by MALDI mass spectrometric analysis
[17] = molecular target: T1, Protein-arginine deiminase type-4; assay: Competitive inhibition of recombinant wild-type PAD4 (unknown origin) at 1 to 50 uM by fluorescence polarization-ABPP assay in presence of RFA; details: in the assay text read “gel-based competitive ABPP assay” for “fluorescence polarization-ABPP assay”
Method in brief: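 Wild-type PAD4 (2 µM final) labelled with RFA (10 µM final) plus 10 mM calcium in the presence of competitor (0–50 µM final). Quenched with SDS loading buffer, boiled 20 min, run on 12% SDS-PAGE; in-gel fluorescence imaged and quantified.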

[18] = molecular target: T1, Protein-arginine deiminase type-4; assay: Irreversible inhibition of recombinant wild-type PAD4 (unknown origin) using N-alpha-Benzoyl-L-arginine ethyl ester as substrate assessed as residual activity at 170-fold excess of compound after 1 hr by dialysis method
Method in brief: (§2)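 Wild-type PAD2 or PAD4 (0.6 µM final) incubated 1 h with compound (170-fold excess) or no compound in Reaction Buffer, then dialysed 20 h against Long-Term Storage Buffer (Tris-HCl pH 7.6, 1 mM EDTA, 500 mM NaCl, 2 mM DTT, 10% glycerol). Residual activity measured with 10 mM BAEE, quenched in liquid N2, and expressed relative to separately dialysed untreated enzyme (100%).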

[19] = molecular target: T5, Protein-arginine deiminase type-3 (Homo sapiens) (UniProt Q9ULW8); assay: Irreversible inhibition of recombinant wild-type PAD3 (unknown origin) using N-alpha-Benzoyl-L-arginine amide as substrate assessed as residual activity at 170-fold excess of compound after 1 hr by dialysis method
T5 sequence (whole entry): T2 sequence (Q9ULW8 whole entry)

[20] = molecular target: T3, Protein-arginine deiminase type-2; assay: Irreversible inhibition of recombinant wild-type PAD2 (unknown origin) using N-alpha-Benzoyl-L-arginine ethyl ester as substrate assessed as residual activity at 170-fold excess of compound after 1 hr by dialysis method; method in brief: as §2
[21] = molecular target: T6, Protein-arginine deiminase type-1 (Homo sapiens) (UniProt Q9ULC6); assay: Irreversible inhibition of recombinant wild-type PAD1 (unknown origin) using N-alpha-Benzoyl-L-arginine amide as substrate assessed as residual activity at 170-fold excess of compound after 1 hr by dialysis method
T6 sequence (whole entry): T4 sequence (Q9ULC6 whole entry)

[22] = molecular target: T3, Protein-arginine deiminase type-2; details: at 0.1 to 2.5 µM
[23] = molecular target: T3, Protein-arginine deiminase type-2; assay: Inhibition of recombinant wild-type PAD2 (unknown origin) using N-alpha-Benzoyl-L-arginine ethyl ester as substrate preincubated for 10 mins followed by substrate addition measured after 15 mins by COLDER assay
[24] = molecular target: T1, Protein-arginine deiminase type-4; assay: Inhibition of recombinant wild-type PAD4 (unknown origin) using N-alpha-Benzoyl-L-arginine ethyl ester as substrate preincubated for 10 mins followed by substrate addition measured after 15 mins by COLDER assay
[25] = molecular target: T1, Protein-arginine deiminase type-4; details: 0.5 uM
[26] = molecular target: T3, Protein-arginine deiminase type-2
[27] = molecular target: T1, Protein-arginine deiminase type-4

Row | SMILES | Activity (NIH3T3 [1]) | Activity (U2OS [2]) | IC50 [3] | IC50 [4] | IC50 [5] | IC50 [6] | viability at 10 µM (U2OS [2]) | EC50 (NIH3T3 [7]) | EC50 (U2OS [8]) | Activity [9] | Activity [10] | Activity [11] | Activity [12] | Activity [13] | Activity [14] | Activity [15] | Activity [16] | inhibition [17] | inhibition [22] | also measured
1 | COC1=C(Br)C(=O)c2ncccc2C1=O | Active | Active | 3.3 µM | 4.4 µM | 6.32 µM | 4.55 µM |  |  |  |  |  |  |  |  |  |  |  |  |  | 
2 | NC1=C(Br)C(=O)c2cccnc2C1=O | <= 30% |  |  |  |  |  | ≤ 30% |  |  |  |  |  |  |  |  |  |  |  |  | 
3 | NC1=CC(=O)c2cccnc2C1=O | <= 30% |  | 1 µM | 0.17 µM | 0.74 µM | 0.96 µM | ≤ 30% | 1.1 µM | 0.8 µM |  |  |  |  |  |  |  |  |  |  | 
4 | NC1=CC(=O)c2ccc(-c3cccc(C(=O)O)n3)nc2C1=O | Active | Active |  | 0.71 µM | 0.2 µM | 0.07 µM |  | 61.7 µM | 58.3 µM | Active | Active | Active | Active | Active | Active | Active | Active | Active | Active | Activity [18]: inactive; Activity [19]: inactive; Activity [20]: inactive; Activity [21]: inactive
5 | COC1=C(N)C(=O)c2nc(-c3nc(C(=O)O)c(C)c(-c4ccc(OC)c(OC)c4O)c3N)ccc2C1=O [STREPTONIGRIN] |  |  |  | 0.43 µM | 26.1 µM | 48.3 µM |  |  |  | Active | Active | Active | Active | Active | Active | Active | Active | Active | Active | 
6 | NC1=CC(=O)c2ccc(-c3ccccn3)nc2C1=O | <= 30% |  | 0.64 µM | 0.13 µM | 0.32 µM | 0.95 µM | ≤ 30% | 0.6 µM | 0.4 µM | Active | Active | Active | Active | Active | Active | Active | Active | Active | Active | Ki [23]: 8.08 µM; Ki [24]: 20.1 µM; inhibition [25]: Active; Kinact [26]: 0.07 min⁻¹; Kinact [27]: 0.12 min⁻¹
